{"source": "paper PMC4176526", "about": "(Bioorganic & medicinal chemistry letters, 2014)", "biological_target": "Myc-tagged Akt1 (Homo sapiens, UniProt P31749)", "sequence (P31749 whole entry, the tested form may be a part)": "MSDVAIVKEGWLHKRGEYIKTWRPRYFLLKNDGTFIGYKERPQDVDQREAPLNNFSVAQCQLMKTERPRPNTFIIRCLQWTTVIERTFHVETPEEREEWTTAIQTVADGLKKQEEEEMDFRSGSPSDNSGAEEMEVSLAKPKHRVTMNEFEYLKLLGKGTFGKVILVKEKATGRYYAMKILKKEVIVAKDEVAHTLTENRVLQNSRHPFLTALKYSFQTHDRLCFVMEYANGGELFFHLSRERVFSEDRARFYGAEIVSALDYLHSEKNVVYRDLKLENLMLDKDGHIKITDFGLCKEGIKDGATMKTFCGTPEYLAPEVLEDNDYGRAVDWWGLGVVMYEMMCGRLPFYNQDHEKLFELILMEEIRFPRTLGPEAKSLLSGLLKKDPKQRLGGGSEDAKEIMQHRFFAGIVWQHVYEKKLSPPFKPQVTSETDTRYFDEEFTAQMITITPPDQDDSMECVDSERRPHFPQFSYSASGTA", "type": "biochemical", "details": "at 5 µM, immunoblot", "summary_of_the_method": "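HEK293 cells transfected with Myc-tagged Akt1; the kinase was immunoprecipitated with anti-Myc antibody. The immobilized enzyme was incubated with a GSK3β fusion protein substrate, with or without test compound. Phospho-GSK3β was detected by immunoblot, and an approximate IC50 was estimated from the blots.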", "data": [{"smiles": "NC1(c2ccc(-c3nc4ccn5c(=O)[nH]nc5c4cc3-c3ccccc3)cc2)CCC1", "note": "[MK2206]", "values": [{"measurement": "phosphorylation of GSK3β", "value": "completely blocks"}]}]}
